Results on one compound are retold here after article PMC7396962 (Xenobiotica; the fate of foreign compounds in biological …, 2020).

≈ marks a conversion by molar mass, not a printed value.

The target of data set [1] is T1, UGT1A1 (Homo sapiens, UniProt P22309).
T1 sequence (P22309 26-533): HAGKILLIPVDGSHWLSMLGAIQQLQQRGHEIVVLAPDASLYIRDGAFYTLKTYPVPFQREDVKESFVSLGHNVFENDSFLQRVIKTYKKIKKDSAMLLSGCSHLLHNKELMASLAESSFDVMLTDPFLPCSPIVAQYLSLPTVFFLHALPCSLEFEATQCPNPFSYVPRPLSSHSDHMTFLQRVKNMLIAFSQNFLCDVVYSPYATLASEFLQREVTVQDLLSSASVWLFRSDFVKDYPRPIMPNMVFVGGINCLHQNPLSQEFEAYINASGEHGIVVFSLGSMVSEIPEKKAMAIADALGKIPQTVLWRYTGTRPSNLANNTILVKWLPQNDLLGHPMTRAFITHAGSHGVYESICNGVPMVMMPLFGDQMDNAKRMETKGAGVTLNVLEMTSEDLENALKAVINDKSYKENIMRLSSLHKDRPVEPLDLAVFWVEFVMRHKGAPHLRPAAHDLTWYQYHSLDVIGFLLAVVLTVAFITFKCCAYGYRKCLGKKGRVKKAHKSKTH
It is filed as in vitro ADME. To be noted: panel of HLMs (n = 9), substrate 10 μM, p = 0.049.

The target of another data set is T2, UGT1A8 (Homo sapiens, UniProt Q9HAW9).
T2 sequence (Q9HAW9 26-530): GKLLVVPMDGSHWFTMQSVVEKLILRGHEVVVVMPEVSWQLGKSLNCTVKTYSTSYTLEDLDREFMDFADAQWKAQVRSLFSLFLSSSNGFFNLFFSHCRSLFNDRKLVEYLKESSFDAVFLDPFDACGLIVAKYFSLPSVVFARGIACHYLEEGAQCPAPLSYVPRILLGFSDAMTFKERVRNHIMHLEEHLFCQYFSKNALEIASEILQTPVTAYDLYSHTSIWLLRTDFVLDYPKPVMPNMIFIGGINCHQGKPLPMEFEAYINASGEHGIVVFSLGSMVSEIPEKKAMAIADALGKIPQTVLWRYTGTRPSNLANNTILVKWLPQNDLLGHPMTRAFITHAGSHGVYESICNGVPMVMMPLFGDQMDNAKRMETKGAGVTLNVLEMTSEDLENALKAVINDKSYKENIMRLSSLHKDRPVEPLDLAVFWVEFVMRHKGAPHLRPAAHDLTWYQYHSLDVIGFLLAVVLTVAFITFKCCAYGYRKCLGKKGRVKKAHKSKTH
Put plainly: Glucuronidation of CA by recombinant UGT1A8. It counts as in vitro ADME. As to conditions: formation of the glucuronide from CA.

Data set [2] concerns the target T1, UGT1A1. Nature of the data set: Glucuronidation of CA by recombinant UGT1A1. To be noted: formation of the glucuronide from CA. It counts as in vitro ADME.
In data set [3] the test system is severe acute respiratory syndrome coronavirus papain-like protease. To be noted: read-out: inhibitory effects on severe acute respiratory syndrome coronavirus papain-like protease; cited from earlier work.
The target of another data set is human carboxylesterase 2. As to conditions: ref Li et al., 2015, cited from earlier work.
Another data set deals with PPAR-γ. To be noted: ref Ma et al., 2016; cited from earlier work.
Data set [4] deals with T3, UGT1A9 (Homo sapiens, UniProt O60656).
T3 sequence (O60656 26-530): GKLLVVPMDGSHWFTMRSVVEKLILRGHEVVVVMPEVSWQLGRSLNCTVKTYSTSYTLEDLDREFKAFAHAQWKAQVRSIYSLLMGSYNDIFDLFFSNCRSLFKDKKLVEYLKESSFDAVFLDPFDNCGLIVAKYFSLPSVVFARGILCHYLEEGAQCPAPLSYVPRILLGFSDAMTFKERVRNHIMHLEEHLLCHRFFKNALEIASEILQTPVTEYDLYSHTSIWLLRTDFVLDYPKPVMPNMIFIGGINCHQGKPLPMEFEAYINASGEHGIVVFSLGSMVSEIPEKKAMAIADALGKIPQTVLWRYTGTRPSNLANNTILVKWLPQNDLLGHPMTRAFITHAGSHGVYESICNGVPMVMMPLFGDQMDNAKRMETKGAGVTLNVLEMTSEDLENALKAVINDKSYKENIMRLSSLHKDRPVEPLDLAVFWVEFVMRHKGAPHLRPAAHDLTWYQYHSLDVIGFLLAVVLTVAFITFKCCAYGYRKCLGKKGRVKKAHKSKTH
Put plainly: Glucuronidation of CA by recombinant UGT1A9. It counts as in vitro ADME. As to conditions: formation of the glucuronide from CA.

For data set [5], the system named is Hep3B hepatocellular carcinoma cell line. As to conditions: cited from earlier work.
Data set [6] concerns recombinant human UGT isoforms. Put plainly: Reaction phenotyping with twelve recombinant UGT isoforms. It is filed as in vitro ADME.
Data set [7] deals with T3, UGT1A9. It is filed as in vitro ADME. To be noted: panel of HLMs (n = 9), substrate 10 μM, p = 0.015. In short, it runs like this:
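Test compound (10 μM) glucuronidated in each of nine individual human liver microsomes (1 mg/mL) with UDPGA and alamethicin, pH 7.4, 37 °C for 60 min. Rates regressed linearly against each donor's propofol O-glucuronidation activity; correlation coefficient r reported, p < 0.05 significant.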

The conditions of data set [8]: rat, in vivo, cited from earlier work.

`CC(C)=CCC/C(C)=C/Cc1cc(-c2coc3cc(O)ccc3c2=O)ccc1O` [CA, Corylifol A]: the “correlation (r) between CA-7-O-glucuronidation and β-estradiol-3-O-glucuronidation” value on UGT1A1 [1] amounted to 0.668. The CLint at UGT1A8 was determined as 135.59 µL/min/mg; at UGT1A1 [2], 284.07 µL/min/mg; at UGT1A9 [4], 191.94 µL/min/mg. Further, the IC50 in data set [3] was 32.3 ± 3.2 µM; on human carboxylesterase 2 (read-out: IC50, human carboxylesterase 2) it was 620 nM. Besides, at human carboxylesterase 2 (read-out: Ki, human carboxylesterase 2), the Ki was 870 nM. Also, the “in vitro PPAR-γ activation” value with PPAR-γ is given as “PPAR-γ activation”. The “IC50, cytotoxic activity” value in data set [5] was 13.5 µg/mL (≈ 34.6 µM). Moreover, the “catalytic activity to CA-glucuronidation” value in data set [6] (UGT1A1, 1A7, 1A8 and 1A9) was “strong catalytic activity”; in [6] (UGT1A3, 1A4, 2B4 and 2B7) it was “weak catalytic activity”. Further, the “correlation (r) between CA-7-O-glucuronidation and propofol-O-glucuronidation” value at UGT1A9 [7] is 0.771. The “maximal plasma concentration (Cmax) of CA” value in data set [8] (2 g/kg) is recorded as 8.87 ng/mL. Moreover, in [8] (po, 1.2 g/kg), the “Cmax of CA” value was 1.70 ng/mL.

Broadly, the Ki is the equilibrium dissociation constant of an inhibitor or competing ligand from its target.
